By inhibition is commonly meant the change of the read-out against control, counted positive when it falls. As a reminder, the IC50 is the midpoint of a concentration-inhibition curve.

This is an account of results in ChEMBL document CHEMBL2062479, “Synthesis and biological evaluation of derivatives of 2-{2-fluoro-4-[(2-oxocyclopentyl)methyl]phenyl}propanoic acid: nonsteroidal anti-inflammatory drugs with low gastric ulcerogenic activity” (J Med Chem, 2012).

The target in data set [1] is T1, Prostaglandin G/H synthase 1 (Homo sapiens, UniProt P23219). Put plainly: Inhibition of human whole blood COX-1 assessed as inhibition of TXB2 production at 100 uM by EIA. An outline of the steps:
(§1)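 Human whole blood COX assay, with COX-1 and COX-2 read as prostaglandin biosynthesis. Relative inhibition (%) was taken at fixed test concentrations of 10 and 100 μM. Mean ± SEM, n = 3−6.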

Data set [2] has as its target T1, Prostaglandin G/H synthase 1. Put plainly: Inhibition of human whole blood COX-1 assessed as inhibition of TXB2 production at 10 uM by EIA. In short, it runs like this:
as §1

For data set [3] the target is unchanged. Put plainly: Inhibition of human whole blood COX-1 assessed as inhibition of TXB2 production by EIA. An outline of the steps: (§2)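 Human whole blood COX-1 and COX-2 assay run over a range of test concentrations. IC50 was fitted to a four-parameter logistic dose−response curve, and the COX-1/COX-2 ratio was computed from the two IC50 values. Mean ± SEM, n = 3−6.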

Data set [4] has as its target T2, Prostaglandin G/H synthase 2 (Homo sapiens) (UniProt P35354).
T2 sequence (whole entry): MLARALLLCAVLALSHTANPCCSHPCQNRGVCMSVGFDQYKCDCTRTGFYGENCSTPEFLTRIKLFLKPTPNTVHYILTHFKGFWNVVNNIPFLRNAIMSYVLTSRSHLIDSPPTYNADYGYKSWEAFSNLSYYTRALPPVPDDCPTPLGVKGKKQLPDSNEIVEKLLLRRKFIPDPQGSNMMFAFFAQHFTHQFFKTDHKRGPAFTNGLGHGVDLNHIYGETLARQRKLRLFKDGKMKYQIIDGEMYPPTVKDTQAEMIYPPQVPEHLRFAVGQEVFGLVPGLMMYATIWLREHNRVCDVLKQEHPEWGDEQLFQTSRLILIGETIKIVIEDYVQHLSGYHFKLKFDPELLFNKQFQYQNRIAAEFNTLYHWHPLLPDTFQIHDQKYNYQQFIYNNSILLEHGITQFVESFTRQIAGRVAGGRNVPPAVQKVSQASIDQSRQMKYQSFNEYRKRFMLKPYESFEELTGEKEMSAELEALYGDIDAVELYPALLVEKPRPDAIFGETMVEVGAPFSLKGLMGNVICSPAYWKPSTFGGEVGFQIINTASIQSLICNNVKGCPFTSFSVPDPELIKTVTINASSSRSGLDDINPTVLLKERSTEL
Put plainly: Inhibition of LPS-stimulated human whole blood COX-2 assessed as inhibition of PGE2 production at 100 uM by EIA. In short, it runs like this:
as §1

For data set [5], the system named is Rattus norvegicus. Put plainly: Antiinflammatory activity against Wistar rat assessed as inhibition of carrageenan induced edema volume at 37.3 uM/kg, po administered 1 hr prior carrageenan-challenge measured after 3 hrs post challenge. The format is functional. In short, it runs like this: (§3)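 Oral dose of 37.3 μM/kg. Carrageenan (1%) was injected intradermally into the left hindpaw 1 h later. Edema was measured 3 h and 6 h after challenge, and relative inhibition of the edema volume increase was calculated. Mean ± SEM, n = 3−6.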

In data set [6] the target is T2, Prostaglandin G/H synthase 2 (Homo sapiens). As to the kind of experiment: Inhibition of LPS-stimulated human whole blood COX-2 assessed as inhibition of PGE2 production at 10 uM by EIA. In short, it runs like this: as §1
For data set [7], the target named is T3, Prostaglandin G/H synthase 2 (Homo sapiens, UniProt P35354).
T3 sequence (P35354 whole entry): T2 sequence (whole entry)
As to the kind of experiment: Inhibition of LPS-stimulated human whole blood COX-2 assessed as inhibition of PGE2 production by EIA. In short, it runs like this:
as §2

Data set [8] deals with Rattus norvegicus. As to the kind of experiment: Antiinflammatory activity against Wistar rat assessed as inhibition of carrageenan induced edema volume at 37.3 uM/kg, po administered 1 hr prior carrageenan-challenge measured after 6 hrs post challenge. The format is functional. An outline of the steps:
as §3
(In general: Carrageenan injected into the paw causes an acute inflammation.)

Data set [9] is filed under the species Homo sapiens. As to the kind of experiment: Selectivity index, ratio of IC50 for human COX1 to IC50 for human COX2. An outline of the steps:
as §2

Data set [10] deals with Rattus norvegicus. Put plainly: Toxicity in rat assessed as gastric ulcerogenic activity at 0.37 to 7.45 mM/kg, po measured after 8 hrs. The conditions noted are these: in vivo. It counts as organism-based, Stomach. In short, it runs like this: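 Rats were given oral doses of 0.37, 0.75, 1.12, 1.86, 3.73 or 7.45 mM/kg. Stomachs were removed 8 h later and scored for hemorrhagic damage. Mean ± SEM, n = 3−6.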

Data set [11] relates to Rattus norvegicus. As to the kind of experiment: Antiinflammatory activity against Wistar rat assessed as inhibition of carrageenan induced edema volume at 3.73 to 37.3 uM/kg, po administered 1 hr prior carrageenan-challenge measured after 3 to 6 hrs post challenge. It counts as functional, organism-based. An outline of the steps: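 Rats dosed orally at 3.73, 11.2 or 37.3 μM/kg. Carrageenan (1%) was injected intradermally into the left hindpaw 1 h after dosing. Footpad edema was measured 3 and 6 h after carrageenan, and relative inhibition of the edema volume increase was calculated. Mean ± SEM, n = 3−6.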

Calls of active or inactive are those of the source. The calls are words filed in the database; no cut-off is given here.

T1 sequence (P23219 whole entry): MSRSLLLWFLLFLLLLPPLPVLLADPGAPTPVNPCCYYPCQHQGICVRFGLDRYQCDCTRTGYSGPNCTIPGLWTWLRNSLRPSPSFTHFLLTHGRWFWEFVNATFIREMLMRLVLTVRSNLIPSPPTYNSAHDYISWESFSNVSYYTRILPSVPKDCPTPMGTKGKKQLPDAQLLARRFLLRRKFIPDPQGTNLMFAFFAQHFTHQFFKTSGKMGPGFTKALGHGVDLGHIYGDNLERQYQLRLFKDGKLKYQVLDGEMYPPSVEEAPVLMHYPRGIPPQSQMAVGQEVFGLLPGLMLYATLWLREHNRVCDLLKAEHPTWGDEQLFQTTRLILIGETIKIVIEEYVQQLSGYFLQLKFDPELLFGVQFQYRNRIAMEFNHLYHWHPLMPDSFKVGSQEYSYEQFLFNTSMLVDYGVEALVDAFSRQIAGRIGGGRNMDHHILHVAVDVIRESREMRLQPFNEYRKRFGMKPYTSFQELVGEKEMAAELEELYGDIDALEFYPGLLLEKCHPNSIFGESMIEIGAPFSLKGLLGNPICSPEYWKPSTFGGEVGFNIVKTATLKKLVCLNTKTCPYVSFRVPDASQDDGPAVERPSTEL

As for `CC(C(=O)O)c1ccc(N[C@H]2CCC[C@@H]2O)cc1F` (some centres not stated), the inhibition in data set [1] turned out to be 83.4%; in data set [2] it was 54.6%; in [4], 77.6%; in data set [6], 45.3%. The IC50 in [3] was 9 µM; in [7] it was 14 µM. Further, the “inhibition (INH)” value is 20.6% in data set [5] and 5.7% in [8]. In addition, in [9], the Ratio IC50 was 0.7.

As for `CCC(=O)C(C)Cc1ccc(C(C)C(=O)O)c(F)c1` (configuration not stated), the inhibition in [1] came out at 13.5%; in data set [2], 0%; in [4] it was 0%; in data set [6], 0%. Further, the “inhibition (INH)” value in [5] and in data set [8] was under 0% each time.

Turning to `CC(C(=O)O)c1ccc(O[C@H]2CCC[C@@H]2O)cc1F` (some centres not stated), the inhibition in data set [1] is 78.2%; in data set [2], 10.4%; in [4], 80.2%; in [6] it was 25.4%. The “inhibition (INH)” value in data set [5] is under 0%; in data set [8] it was 13.3%.

Take `CC(C(=O)O)c1ccc(N[C@H]2CCCC[C@@H]2O)cc1F` (some centres not stated): the inhibition in data set [1] was determined as 0%; in data set [2], 0%; in data set [4], 76.7%; in data set [6] it was 28.3%. Moreover, the “inhibition (INH)” value in data set [5] and in data set [8] was under 0% each time.

In the case of `CC(C(=O)O)c1ccc(Cc2ccoc2)cc1F` (configuration not stated), the Activity entry in [10] is on record as “Non-toxic”. The inhibition came to 57.5% in data set [1], 30.9% in data set [2], 90.9% in data set [4] and 58.7% in data set [6]. Moreover, the IC50 amounted to 30.1 µM in data set [3] and 4 µM in data set [7]. Besides, the “inhibition (INH)” value in data set [5] is reported as 32.7%; in data set [8], 45.2%. Moreover, the Ratio IC50 in [9] amounted to 7.6.

Regarding `CC(C(=O)O)c1cc(F)c(CC2CCCC2=O)cc1F` (configuration not stated), the inhibition in data set [1] came out at 81%; in data set [2] it was 0%; in data set [4] it was 84.8%; in [6], 15%. Moreover, the “inhibition (INH)” value in [5] and in data set [8] was under 0% in each case.

Take `Cc1ccc(-c2cc(C(F)(F)F)nn2-c2ccc(S(N)(=O)=O)cc2)cc1`: the Ratio IC50 in data set [9] turned out to be 22.7.

For the molecule `CC(C(=O)O)c1ccc(CC2CCCC2=O)cc1` (configuration not stated) [LOXOPROFEN], the Activity result in data set [10] is reported as “Toxic”. Also, the inhibition in data set [1] turned out to be 87.5%; in data set [2] it was 35%; in data set [4], 97.4%; in data set [6], 53.2%. Besides, the “inhibition (INH)” value in [5] was determined as 44%; in data set [8] it was 53.1%. Further, the Ratio IC50 in data set [9] turned out to be 2.3.

On to `CC(C(=O)O)c1ccc(Cc2cccs2)cc1F` (configuration not stated), for which the inhibition in data set [1] worked out at 76.5%; in [2], 27.4%; in [4], 89.2%; in data set [6], 45.8%. For the same molecule, the IC50 worked out at 19.9 µM in [3] and 13 µM in data set [7]. The “inhibition (INH)” value is on record as 12.5% in data set [5] and 28% in data set [8]. Also, the Ratio IC50 in data set [9] is 1.5.

On to `CC(C(=O)O)c1ccc(CC2CCCC2=O)cc1F` (configuration not stated), for which, in data set [10], the Activity result is recorded as “Non-toxic”. Moreover, the inhibition in data set [1] was determined as 85.7%; in data set [2], 32.7%; in [4] it was 81.8%; in data set [6], 44.2%. For the same molecule, the inhibition result in data set [11] was “Active”. The “inhibition (INH)” value in data set [5] was found to be 41.8%; in data set [8] it was 54.1%. Also, in data set [9], the Ratio IC50 was found to be 1.7.

Take `CC(C(=O)O)c1ccc(OC2CCCC2=O)cc1F` (configuration not stated): the inhibition in [1] is 82.3%; in [2], 80.6%; in data set [4], 82.5%; in [6] it was 27.6%. Also, the IC50 in [3] came out at 1.5 µM; in data set [7], 24.1 µM. In addition, the “inhibition (INH)” value in data set [5] worked out at 30.3%; in [8], 25%. For the same molecule, the Ratio IC50 in data set [9] was found to be 0.1.

As to `CC(C(=O)O)c1ccc(Cc2ccsc2)cc1F` (configuration not stated), the Activity result in data set [10] was “Toxic”. In addition, the inhibition in data set [1] was 87.4%; in [2], 53.9%; in data set [4], 99.5%; in [6] it was 60.2%. For the same molecule, the IC50 in [3] was 9.5 µM; in data set [7], 8.3 µM. Also, the “inhibition (INH)” value in [5] is listed as 40.2%; in [8], 33.4%. Further, the Ratio IC50 in [9] stood at 1.2.

Take `CC(C(=O)O)c1ccc(Cc2ccco2)cc1F` (configuration not stated): in data set [10], the Activity result is “Non-toxic”. Besides, the inhibition in [1] is 79.9%; in data set [2], 26.3%; in [4] it was 96.1%; in [6] it was 64.1%. The IC50 in [3] is 21.6 µM; in [7], 4.1 µM. The “inhibition (INH)” value in [5] is recorded as 38.9%; in data set [8], 45.8%. In addition, in data set [9], the Ratio IC50 was determined as 5.3.

As to `CC(C(=O)O)c1c(F)cc(CC2CCCC2=O)cc1-c1ccc(O)cc1` (configuration not stated), the inhibition in [1] was 7.2%; in data set [2] it was 0%; in data set [4], 38%; in data set [6], 15.4%. Moreover, the “inhibition (INH)” value in data set [5] and in [8] was under 0% each time.

Take `CCC(Cc1ccc(C(C)C(=O)O)c(F)c1)C(C)=O` (configuration not stated): the inhibition in [1] worked out at 98.1%; in [2], 78%; in [4], 82.2%; in [6], 0%. The entries for the “inhibition (INH)” value in [5] and in [8] were 20.9% and 20.2%, respectively.

With `CC(C(=O)O)c1ccc(NC2CCCCC2)cc1F` (configuration not stated), the inhibition in data set [1] was 0%; in data set [2], 0%; in data set [4] it was 30%; in [6], 0%. The “inhibition (INH)” value in data set [5] is under 0%; in data set [8] it was 19.2%.

Consider `CC(C(=O)O)c1c(F)cc(CC2CCCC2=O)cc1Br` (configuration not stated), for which the inhibition in data set [1] stood at 49.7%; in [2] it was 13.8%; in [4], 0%; in data set [6], 0%. Besides, the “inhibition (INH)” value in [5] and in data set [8] was under 0% throughout.

With `CC(C(=O)O)c1c(F)cc(CC2CCCC2=O)cc1F` (configuration not stated), the inhibition in data set [1] amounted to 79.3%; in [2], 11.3%; in data set [4] it was 70.9%; in [6], 0%. Moreover, the “inhibition (INH)” value in data set [5] came out at 21.6%; in data set [8], 17.7%.

Take `CC(C(=O)O)c1ccc(SC2CCCC2=O)cc1F` (configuration not stated): the inhibition in [1] turned out to be 60.7%; in data set [2] it was 0%; in data set [4] it was 93.1%; in data set [6] it was 55.5%. The “inhibition (INH)” value in data set [5] is 38%; in [8], 27.2%.

In the case of `CC(C(=O)O)c1ccc(SC2CCCC2)cc1F` (configuration not stated), the inhibition was 87.9% in [1], 4.7% in data set [2], 80.1% in [4] and 15.6% in data set [6]. Moreover, the “inhibition (INH)” value in [5] was under 0%; in data set [8], 9.5%.

Turning to `CC(C(=O)O)c1ccc(S[C@H]2CCC[C@@H]2O)cc1F` (some centres not stated), the inhibition is 47.6% in [1], 0% in [2], 64.4% in [4] and 0% in data set [6]. The “inhibition (INH)” value in data set [5] and in [8] was under 0% throughout.
